The values below come from ChEMBL document CHEMBL1275521, “Fluoroquinolone enhances the mutation frequency for meropenem-selected carbapenem resistance in Pseudomonas aeruginosa, but use of the high-potency drug doripenem inhibits mutant formation” (2008).

Assay [1] relates to Pseudomonas aeruginosa. Kind of assay: Antimicrobial activity against Pseudomonas aeruginosa PAO1 after 18 hrs by agar dilution method. The assay is classed as functional. The note with it: PAO1, 18 h. The method in brief: (§1)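 MICs by agar dilution following CLSI guidelines; plates incubated 18 h at 37°C.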
Assay [2] concerns Pseudomonas aeruginosa. Nature of the assay: Antimicrobial activity against wild-type Pseudomonas aeruginosa GP4 after 18 hrs by agar dilution method. It counts as functional. Particulars: GP4, 18 h. In short, it runs like this:
as §1

Assay [3] has as its system Pseudomonas aeruginosa. Nature of the assay: Antimicrobial activity against Pseudomonas aeruginosa PAO1 KTL harboring oprD gene after 18 hrs by agar dilution method. It counts as functional. The method in brief:
(§2)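 Carbapenem-resistant mutants were isolated on carbapenem-containing AB3 agar after 10^6-fold dilution and broth culture, with or without ciprofloxacin or ofloxacin. Randomly picked colonies were checked for MIC by agar dilution following CLSI guidelines, with 18 h incubation at 37°C. PAO1KTL and PAO1KTS came from meropenem selection without fluoroquinolone.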

In assay [4] the test system is Pseudomonas aeruginosa. Kind of assay: Antimicrobial activity against Pseudomonas aeruginosa PAO1 KTL1 harboring oprD, mexAB-oprM gene after 18 hrs by agar dilution method. The note with it: PAO1 KTL1, 18 h. It counts as functional.
The subject of assay [5] is Pseudomonas aeruginosa. Kind of assay: Antimicrobial activity against Pseudomonas aeruginosa PAO1 SO20 harboring mexAB-oprM gene after 18 hrs by agar dilution method. It counts as functional. The note with it: PAO1 SO20, 18 h.
Assay [6] deals with Pseudomonas aeruginosa. Nature of the assay: Antimicrobial activity against Pseudomonas aeruginosa GP20KT21 harboring oprD gene after 18 hrs by agar dilution method. It counts as functional. The note with it: GP20KT21, 18 h. The method in brief:
as §2

Assay [7] has as its system Pseudomonas aeruginosa. Nature of the assay: Antimicrobial activity against Pseudomonas aeruginosa GP37KT31 harboring oprD gene after 18 hrs by agar dilution method. It counts as functional. The note with it: GP37KT31, 18 h. In short, it runs like this:
as §2

In assay [8] the test system is Pseudomonas aeruginosa. Nature of the assay: Antimicrobial activity against wild-type Pseudomonas aeruginosa GP62 after 18 hrs by agar dilution method. The assay is classed as functional. The note with it: GP62, 18 h. The method in brief:
as §1

For assay [9], the system named is Pseudomonas aeruginosa. Kind of assay: Antimicrobial activity against wild-type Pseudomonas aeruginosa GP37 after 18 hrs by agar dilution method. The note with it: GP37, 18 h. It counts as functional. In short, it runs like this: as §1
Assay [10] relates to Pseudomonas aeruginosa. Nature of the assay: Antimicrobial activity against Pseudomonas aeruginosa GP61KT51 harboring oprD,mexAB-oprM gene after 18 hrs by agar dilution method. It counts as functional. The note with it: GP61KT51, 18 h.
The subject of assay [11] is Pseudomonas aeruginosa. Nature of the assay: Antimicrobial activity against wild-type Pseudomonas aeruginosa GP61 after 18 hrs by agar dilution method. Particulars: GP61, 18 h. It counts as functional. The method in brief: as §1
Assay [12] concerns Pseudomonas aeruginosa. Kind of assay: Antimicrobial activity against Pseudomonas aeruginosa GP4KT11 harboring oprD gene after 18 hrs by agar dilution method. The note with it: GP4KT11, 18 h.
In assay [13] the test system is Pseudomonas aeruginosa. Kind of assay: Antimicrobial activity against Pseudomonas aeruginosa GP4KT111 harboring oprD,mexAB-oprM gene after 18 hrs by agar dilution method. Particulars: GP4KT111, 18 h. It counts as functional.
The test system of assay [14] is Pseudomonas aeruginosa. Nature of the assay: Antimicrobial activity against Pseudomonas aeruginosa PAO1 IPM46 harboring oprD gene after 18 hrs by agar dilution method. Particulars: PAO1 IPM46, 18 h. It counts as functional.
In assay [15] the test system is Pseudomonas aeruginosa. Kind of assay: Antimicrobial activity against Pseudomonas aeruginosa PAO1 KTS harboring mexAB-oprM gene after 18 hrs by agar dilution method. It counts as functional. In short, it runs like this:
as §2

Assay [16] has as its system Pseudomonas aeruginosa. Nature of the assay: Antimicrobial activity against Pseudomonas aeruginosa GP62KT41 harboring oprD gene after 18 hrs by agar dilution method. It counts as functional. Particulars: GP62KT41, 18 h. The method in brief: as §2
Assay [17] relates to Pseudomonas aeruginosa. Nature of the assay: Antimicrobial activity against wild-type Pseudomonas aeruginosa GP20 after 18 hrs by agar dilution method. The assay is classed as functional. Particulars: GP20, 18 h. The method in brief:
as §1

≈ marks a conversion by molar mass, not a printed value.

For `C[C@@H](O)[C@H]1C(=O)N2C(C(=O)O)=C(S[C@@H]3CN[C@H](CNS(N)(=O)=O)C3)[C@H](C)[C@H]12` [DORIPENEM], the MIC in the assay on Pseudomonas aeruginosa [1] was 0.2 µg/mL (≈ 0.476 µM); in the assay with Pseudomonas aeruginosa [2], 0.2 µg/mL (≈ 0.476 µM); in the assay on Pseudomonas aeruginosa [3], 0.8 µg/mL (≈ 1.9 µM); against Pseudomonas aeruginosa [4], 1.6 µg/mL (≈ 3.8 µM); in the assay on Pseudomonas aeruginosa [5] it was 0.4 µg/mL (≈ 0.951 µM); with Pseudomonas aeruginosa [6], 1.6 µg/mL (≈ 3.8 µM). For the same compound, the MIC in the assay with Pseudomonas aeruginosa [7] came out at 1.6 µg/mL (≈ 3.8 µM); in the assay with Pseudomonas aeruginosa [8], 0.1 µg/mL (≈ 0.238 µM); against Pseudomonas aeruginosa [9], 0.2 µg/mL (≈ 0.476 µM); in the assay on Pseudomonas aeruginosa [10], 1.6 µg/mL (≈ 3.8 µM); against Pseudomonas aeruginosa [11] it was 0.8 µg/mL (≈ 1.9 µM); in the assay on Pseudomonas aeruginosa [12], 1.6 µg/mL (≈ 3.8 µM). Further, the MIC was determined as 3.1 µg/mL (≈ 7.37 µM) against Pseudomonas aeruginosa [13]; 0.8 µg/mL (≈ 1.9 µM) in the assay on Pseudomonas aeruginosa [14]; 0.4 µg/mL (≈ 0.951 µM) against Pseudomonas aeruginosa [15]; 0.8 µg/mL (≈ 1.9 µM) against Pseudomonas aeruginosa [16]; 0.2 µg/mL (≈ 0.476 µM) in the assay with Pseudomonas aeruginosa [17].

As for `C[C@@H](O)[C@H]1C(=O)N2C(C(=O)O)=C(SCCNC=N)C[C@H]12` [IMIPENEM ANHYDROUS], the MIC stood at 0.8 µg/mL (≈ 2.67 µM) against Pseudomonas aeruginosa [1]; 0.8 µg/mL (≈ 2.67 µM) against Pseudomonas aeruginosa [2]; 12.5 µg/mL (≈ 41.8 µM) against Pseudomonas aeruginosa [3]; 12.5 µg/mL (≈ 41.8 µM) with Pseudomonas aeruginosa [4]; 0.8 µg/mL (≈ 2.67 µM) with Pseudomonas aeruginosa [5]; 12.5 µg/mL (≈ 41.8 µM) in the assay on Pseudomonas aeruginosa [6]. Besides, the MIC against Pseudomonas aeruginosa [7] turned out to be 12.5 µg/mL (≈ 41.8 µM); against Pseudomonas aeruginosa [8] it was 0.8 µg/mL (≈ 2.67 µM); against Pseudomonas aeruginosa [9], 0.8 µg/mL (≈ 2.67 µM); against Pseudomonas aeruginosa [10], 6.3 µg/mL (≈ 21 µM); against Pseudomonas aeruginosa [11], 6.3 µg/mL (≈ 21 µM); against Pseudomonas aeruginosa [12], 12.5 µg/mL (≈ 41.8 µM). Also, the MIC in the assay on Pseudomonas aeruginosa [13] came to 12.5 µg/mL (≈ 41.8 µM); in the assay with Pseudomonas aeruginosa [14], 12.5 µg/mL (≈ 41.8 µM); against Pseudomonas aeruginosa [15] it was 0.8 µg/mL (≈ 2.67 µM); against Pseudomonas aeruginosa [16], 12.5 µg/mL (≈ 41.8 µM); in the assay with Pseudomonas aeruginosa [17], 0.8 µg/mL (≈ 2.67 µM).

In the case of `CC(C)(O/N=C(\C(=O)N[C@@H]1C(=O)N2C(C(=O)[O-])=C(C[n+]3ccccc3)CS[C@H]12)c1csc(N)n1)C(=O)O` [CEFTAZIDIME], the minimum inhibitory concentration (MIC) came out at 1.6 µg/mL (≈ 2.93 µM) against Pseudomonas aeruginosa [1]; 1.6 µg/mL (≈ 2.93 µM) in the assay on Pseudomonas aeruginosa [2]; 1.6 µg/mL (≈ 2.93 µM) in the assay on Pseudomonas aeruginosa [3]; 6.3 µg/mL (≈ 11.5 µM) in the assay with Pseudomonas aeruginosa [4]; 6.3 µg/mL (≈ 11.5 µM) against Pseudomonas aeruginosa [5]; 1.6 µg/mL (≈ 2.93 µM) in the assay on Pseudomonas aeruginosa [6]. Moreover, the MIC with Pseudomonas aeruginosa [7] came out at 1.6 µg/mL (≈ 2.93 µM); against Pseudomonas aeruginosa [8], 1.6 µg/mL (≈ 2.93 µM); with Pseudomonas aeruginosa [9], 1.6 µg/mL (≈ 2.93 µM); against Pseudomonas aeruginosa [10] it was 12.5 µg/mL (≈ 22.9 µM); in the assay with Pseudomonas aeruginosa [11], 3.1 µg/mL (≈ 5.67 µM); against Pseudomonas aeruginosa [12] it was 1.6 µg/mL (≈ 2.93 µM). Further, the MIC came out at 6.3 µg/mL (≈ 11.5 µM) against Pseudomonas aeruginosa [13]; 1.6 µg/mL (≈ 2.93 µM) with Pseudomonas aeruginosa [14]; 6.3 µg/mL (≈ 11.5 µM) against Pseudomonas aeruginosa [15]; 1.6 µg/mL (≈ 2.93 µM) against Pseudomonas aeruginosa [16]; 1.6 µg/mL (≈ 2.93 µM) with Pseudomonas aeruginosa [17].

On to `O=C(O)c1cn(C2CC2)c2cc(N3CCNCC3)c(F)cc2c1=O` [CIPROFLOXACIN], for which the MIC amounted to 0.2 µg/mL (≈ 0.604 µM) against Pseudomonas aeruginosa [1]; 0.2 µg/mL (≈ 0.604 µM) in the assay on Pseudomonas aeruginosa [2]; 0.2 µg/mL (≈ 0.604 µM) against Pseudomonas aeruginosa [3]; 0.8 µg/mL (≈ 2.41 µM) in the assay with Pseudomonas aeruginosa [4]; 0.8 µg/mL (≈ 2.41 µM) in the assay with Pseudomonas aeruginosa [5]; 0.2 µg/mL (≈ 0.604 µM) with Pseudomonas aeruginosa [6]. The MIC in the assay on Pseudomonas aeruginosa [7] came out at 0.2 µg/mL (≈ 0.604 µM); against Pseudomonas aeruginosa [8], 0.2 µg/mL (≈ 0.604 µM); against Pseudomonas aeruginosa [9], 0.2 µg/mL (≈ 0.604 µM); against Pseudomonas aeruginosa [10] it was 0.8 µg/mL (≈ 2.41 µM); in the assay with Pseudomonas aeruginosa [11] it was 0.2 µg/mL (≈ 0.604 µM); against Pseudomonas aeruginosa [12], 0.2 µg/mL (≈ 0.604 µM). Also, the MIC stood at 0.8 µg/mL (≈ 2.41 µM) with Pseudomonas aeruginosa [13]; 0.2 µg/mL (≈ 0.604 µM) in the assay on Pseudomonas aeruginosa [14]; 0.8 µg/mL (≈ 2.41 µM) in the assay with Pseudomonas aeruginosa [15]; 0.2 µg/mL (≈ 0.604 µM) in the assay with Pseudomonas aeruginosa [16]; 0.2 µg/mL (≈ 0.604 µM) against Pseudomonas aeruginosa [17].
